Active and inactive are the calls of the source. The rule behind the calls is not given here.
Tests used:
KB = assay: Antitumor activity against FR-positive human KB cells assessed as decrease in cell viability measured after 48 hrs by MTT proliferation assay; assay type: functional, cell-based
Procedure, shortened: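 Cells kept in folate-free RPMI with 10% heat-inactivated FCS. Seeded at 1.0 × 10^4 cells/well and left to adhere overnight. Medium then replaced with drug at 0.1–500 nM, with or without 0.01 mM FA competitor, for 48 h at 37 °C. MTT added for 3 h, formazan dissolved in DMSO, A570 read against a no-MTT baseline. Viability given as % of control; 5 repeats.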

[1] = Half life in human serum at 37 degC; assay type: ADME, cell-free
Procedure, shortened: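 Compound added to human serum at a final 200 µM and held at 37 °C in a water bath for up to 24 h. Samples taken at 1–3, 5, 8, 12, 18 and 24 h (n = 3). Compound recovered by solid-phase extraction after adding 6 M guanidine (pH 7.4), then measured by HPLC as % recovery.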

Mus musculus = assay: Toxicity in FR-positive human KB cells implanted Balb/c mouse assessed as gross toxicity at 2 umol/kg, iv TIW 2 week schedule; assay type: organism-based; conditions: in vivo, 336 h
Procedure, shortened: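 Female Balb/c mice, 6–7 weeks old, on folate-free diet. 1 × 10^6 KB cells injected into the dorsal subcutis. Dosing began at tumor volumes of 50–110 mm³: 2 µmol/kg iv, three times a week for 2 weeks, alone or with 40-fold excess FA; PBS for controls. Caliper volumes (0.5 × L × W²) every 2–3 days; body weight followed. n = 5 per cohort.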

M109 = assay: In vivo antitumor activity against FR-positive mouse M109 cells implanted in Balb/c mouse assessed as decrease in tumor volume at 2 umol/kg, iv treated 33 days after implantation for TIW 3 week schedule; assay type: functional, organism-based

half-life [1]	IC50 (KB)	Structure (SMILES)	inhibition (KB)	Activity (Mus musculus)	inhibition (M109)
–	–	COc1ccc(/C=C/c2cc(O)cc(O[C@@H]3O[C@H](CNC(=O)OCCSSc4ccccn4)[C@@H](O)[C@H](O)[C@H]3O)c2)cc1O	Active	–	–
3.5 h	34 nM	COc1ccc(/C=C/c2cc(O)cc(O[C@@H]3O[C@H](CO)[C@@H](O)[C@H](O)[C@H]3O)c2)cc1O [RHAPONTIN]	–	Toxic	Active
–	–	COc1ccc(/C=C/c2cc(O)cc(O[C@@H]3O[C@H](CN)[C@@H](O)[C@H](O)[C@H]3O)c2)cc1O	Active	–	–

Reference: ChEMBL document CHEMBL2311329, “Synthesis and biological evaluation of a folate-targeted rhaponticin conjugate” (Bioorg Med Chem, 2013)
